Assay results from different studies.
Protocols differ between the studies behind these lines.
Cell line: NCI-H322M
Read-out: cell growth or viability

Compound | method | time | endpoint | value
O=C1NCCc2[nH]c(-c3ccncc3)cc21 |  |  | IC50 | > 10 µM
COc1ccc(-c2ccc(-c3ccc(C(=N)N)nc3)s2)cc1 | SRB |  | GI50 | 1.59 µM
CCc1n(Cc2ccc3ccccc3n2)cc[n+]1Cc1ccc2ccccc2n1 | SRB |  | TGI | 41.9 µM
Cc1cc(C)n(C(=S)[S][Au][PH](CCCCCC[PH]([Au][S]C(=S)n2nc(C)cc2C)(c2ccccc2)c2ccccc2)(c2ccccc2)c2ccccc2)n1 | SRB |  | GI50 | 0.423 µM
COc1ccc(C(=O)/C=C/c2cccnc2)cc1S(N)(=O)=O | SRB | 48 h | GI50 | 12.3 µM
S=C([S][Au-][P+](CCCCCC[P+]([Au-][S]C(=S)n1cccn1)(c1ccccc1)c1ccccc1)(c1ccccc1)c1ccccc1)n1cccn1 | SRB |  | GI50 | 0.417 µM
COc1cccc(Oc2ccccc2NC(=O)CNC(=O)c2cccc3ccccc23)c1 | SRB | 48 h | GI50 | 1.29 µM
COc1cc(-c2ccc(-c3ccc(C(=N)N)nc3)s2)cc(OC)c1OC | SRB |  | GI50 | 3.23 µM
c1ccc2cc(Cn3cc[n+](Cc4ccc5ccccc5c4)c3)ccc2c1 | SRB |  | TGI | 21.3 µM
O=C1NC(=NCc2cccs2)S/C1=C\c1ccc2ncccc2c1 |  |  | IC50 | > 10 µM
COc1ccc(C(=O)/C=C/c2cc3c(cc2Br)OCO3)cc1S(N)(=O)=O | SRB | 48 h | GI50 | 3.8 µM
CCc1n(Cc2ccc3ccccc3n2)cc[n+]1Cc1ccc2ccccc2c1 | SRB |  | TGI | 13.8 µM
